Measured values: the M2OR odorant receptor database

What was measured:
Details in all cases: stereoisomer not certain
OR5AC1 (Homo sapiens) = OR5AC1 (Homo sapiens) (UniProt P0C628)
How it was run: (§1)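 Each receptor–molecule pair is labelled responsive or non-responsive (inactive) according to whether the original authors judged the measured signal statistically different from baseline. The data were taken from the main text and supplementary material of published papers and checked for typos and inconsistencies. Assay methods differed by source, with transient luciferase assays in mammalian cell lines being common.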

OR5AC2 (Homo sapiens) = target: T1, OR5AC2 (Homo sapiens) (UniProt Q9NZP5)
T1 sequence (whole entry): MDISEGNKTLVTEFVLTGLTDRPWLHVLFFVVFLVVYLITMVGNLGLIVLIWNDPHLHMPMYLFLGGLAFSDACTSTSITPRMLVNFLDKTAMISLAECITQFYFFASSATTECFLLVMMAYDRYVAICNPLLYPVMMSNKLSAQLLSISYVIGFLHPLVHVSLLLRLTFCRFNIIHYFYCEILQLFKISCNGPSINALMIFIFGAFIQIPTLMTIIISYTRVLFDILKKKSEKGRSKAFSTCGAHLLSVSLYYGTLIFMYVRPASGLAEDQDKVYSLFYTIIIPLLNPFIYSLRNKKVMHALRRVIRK
How it was run: as §1

OR5AK2 (Homo sapiens) = OR5AK2 (Homo sapiens) (UniProt Q8NH90)
How it was run: as §1

OR5AL1 (Homo sapiens) = OR5AL1 (Homo sapiens) (UniProt P0C617)
How it was run: as §1

OR5AN1 (Homo sapiens) = target: T2, OR5AN1 (Homo sapiens) (UniProt Q8NGI8)
T2 sequence (whole entry): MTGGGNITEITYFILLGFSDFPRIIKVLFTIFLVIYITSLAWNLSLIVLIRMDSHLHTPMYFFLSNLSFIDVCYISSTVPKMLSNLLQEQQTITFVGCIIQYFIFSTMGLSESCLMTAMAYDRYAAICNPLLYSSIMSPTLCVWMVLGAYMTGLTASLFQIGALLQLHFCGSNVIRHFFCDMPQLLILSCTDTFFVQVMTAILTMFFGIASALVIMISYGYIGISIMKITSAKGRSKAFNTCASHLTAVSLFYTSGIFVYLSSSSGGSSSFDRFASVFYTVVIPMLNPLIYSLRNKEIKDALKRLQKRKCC
How it was run: as §1

OR5AP2 (Homo sapiens) = OR5AP2 (Homo sapiens) (UniProt Q8NGF4)
How it was run: as §1

OR5AR1 (Homo sapiens) = OR5AR1 (Homo sapiens) (UniProt Q8NGP9)
How it was run: as §1

OR5AS1 (Homo sapiens) = OR5AS1 (Homo sapiens) (UniProt Q8N127)
How it was run: as §1

OR5AU1 (Homo sapiens) = OR5AU1 (Homo sapiens) (UniProt Q8NGC0)
How it was run: as §1

OR5B12 (Homo sapiens) = OR5B12 (Homo sapiens) (UniProt Q96R08)
How it was run: as §1
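Note: active if original authors judged signal statistically different from baseline.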

OR5AU1 (Homo sapiens), sequence (Q8NGC0 whole entry): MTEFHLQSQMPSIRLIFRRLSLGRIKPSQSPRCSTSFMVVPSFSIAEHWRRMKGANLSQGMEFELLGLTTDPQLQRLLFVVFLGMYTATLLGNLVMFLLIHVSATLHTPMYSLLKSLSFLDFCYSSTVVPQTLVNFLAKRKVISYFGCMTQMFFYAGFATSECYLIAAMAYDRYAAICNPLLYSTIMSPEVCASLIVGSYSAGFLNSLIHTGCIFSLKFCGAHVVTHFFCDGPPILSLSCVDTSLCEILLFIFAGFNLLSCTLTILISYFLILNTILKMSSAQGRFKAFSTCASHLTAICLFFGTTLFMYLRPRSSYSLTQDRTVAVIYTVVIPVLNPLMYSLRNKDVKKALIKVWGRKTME
OR5AP2 (Homo sapiens), sequence (Q8NGF4 whole entry): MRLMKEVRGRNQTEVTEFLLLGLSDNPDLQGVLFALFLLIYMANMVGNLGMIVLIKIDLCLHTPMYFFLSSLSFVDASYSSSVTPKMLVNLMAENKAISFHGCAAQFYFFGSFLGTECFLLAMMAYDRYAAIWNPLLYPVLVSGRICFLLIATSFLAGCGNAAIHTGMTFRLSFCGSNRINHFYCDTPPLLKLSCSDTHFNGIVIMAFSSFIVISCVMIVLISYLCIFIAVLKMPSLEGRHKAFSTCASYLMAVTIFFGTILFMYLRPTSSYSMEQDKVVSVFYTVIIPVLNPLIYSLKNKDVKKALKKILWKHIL
OR5AS1 (Homo sapiens), sequence (Q8N127 whole entry): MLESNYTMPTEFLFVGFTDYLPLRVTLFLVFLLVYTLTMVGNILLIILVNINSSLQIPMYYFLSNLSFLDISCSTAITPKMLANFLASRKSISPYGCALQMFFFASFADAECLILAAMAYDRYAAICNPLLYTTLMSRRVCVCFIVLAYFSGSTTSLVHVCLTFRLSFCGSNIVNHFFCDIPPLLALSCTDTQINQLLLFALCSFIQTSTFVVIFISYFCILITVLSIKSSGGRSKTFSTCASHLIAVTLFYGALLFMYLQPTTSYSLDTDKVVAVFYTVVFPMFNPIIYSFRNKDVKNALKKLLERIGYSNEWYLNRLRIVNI
OR5B12 (Homo sapiens), sequence (Q96R08 whole entry): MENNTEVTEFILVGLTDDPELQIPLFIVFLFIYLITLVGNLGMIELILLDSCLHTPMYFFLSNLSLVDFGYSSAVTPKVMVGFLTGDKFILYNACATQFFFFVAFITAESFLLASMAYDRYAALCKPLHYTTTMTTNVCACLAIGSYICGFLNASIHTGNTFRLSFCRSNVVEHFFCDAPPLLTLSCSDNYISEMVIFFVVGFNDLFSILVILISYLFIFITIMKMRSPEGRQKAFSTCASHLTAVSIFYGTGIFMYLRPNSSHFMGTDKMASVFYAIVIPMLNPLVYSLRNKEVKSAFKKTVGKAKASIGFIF
OR5AK2 (Homo sapiens), sequence (Q8NH90 whole entry): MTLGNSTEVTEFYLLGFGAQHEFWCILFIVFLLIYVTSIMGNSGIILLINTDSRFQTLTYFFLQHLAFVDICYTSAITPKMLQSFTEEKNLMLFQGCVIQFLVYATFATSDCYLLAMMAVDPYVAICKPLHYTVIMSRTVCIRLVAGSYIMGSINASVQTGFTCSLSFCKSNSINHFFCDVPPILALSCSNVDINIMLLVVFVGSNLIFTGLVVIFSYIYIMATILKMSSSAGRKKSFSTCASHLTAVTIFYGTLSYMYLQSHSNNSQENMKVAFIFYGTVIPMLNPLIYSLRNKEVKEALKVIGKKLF
OR5AR1 (Homo sapiens), sequence (Q8NGP9 whole entry): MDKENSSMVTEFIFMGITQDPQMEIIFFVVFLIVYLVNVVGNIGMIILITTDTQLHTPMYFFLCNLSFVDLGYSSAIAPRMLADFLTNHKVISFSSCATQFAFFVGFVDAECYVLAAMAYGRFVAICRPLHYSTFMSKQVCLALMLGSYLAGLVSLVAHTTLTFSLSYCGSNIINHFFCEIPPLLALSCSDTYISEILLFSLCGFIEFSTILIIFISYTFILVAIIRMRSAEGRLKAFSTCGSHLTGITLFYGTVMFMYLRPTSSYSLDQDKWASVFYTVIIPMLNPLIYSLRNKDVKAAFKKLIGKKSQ
OR5AL1 (Homo sapiens), sequence (P0C617 whole entry): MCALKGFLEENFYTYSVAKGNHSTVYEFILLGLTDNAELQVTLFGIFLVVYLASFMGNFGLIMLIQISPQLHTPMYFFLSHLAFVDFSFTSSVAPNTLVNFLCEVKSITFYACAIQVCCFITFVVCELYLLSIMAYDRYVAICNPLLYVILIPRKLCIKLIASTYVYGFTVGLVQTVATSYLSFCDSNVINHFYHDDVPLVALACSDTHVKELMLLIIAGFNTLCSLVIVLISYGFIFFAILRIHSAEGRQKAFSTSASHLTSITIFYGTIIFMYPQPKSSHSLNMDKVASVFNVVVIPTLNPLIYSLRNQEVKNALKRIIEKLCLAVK
OR5AC1 (Homo sapiens), sequence (P0C628 whole entry): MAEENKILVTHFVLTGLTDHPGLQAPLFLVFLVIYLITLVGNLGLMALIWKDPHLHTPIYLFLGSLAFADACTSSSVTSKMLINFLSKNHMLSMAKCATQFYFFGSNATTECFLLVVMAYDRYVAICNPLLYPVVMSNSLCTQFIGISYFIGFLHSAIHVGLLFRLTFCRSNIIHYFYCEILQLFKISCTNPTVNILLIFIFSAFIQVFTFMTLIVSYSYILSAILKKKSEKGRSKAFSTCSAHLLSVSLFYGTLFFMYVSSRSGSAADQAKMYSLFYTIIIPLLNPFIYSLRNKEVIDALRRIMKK

Question: Which “odorant receptor agonist call” value (OR5AC1 (Homo sapiens)) does the source give for `Cc1c([N+](=O)[O-])c(C)c([N+](=O)[O-])c(C(C)(C)C)c1[N+](=O)[O-]` here?
Answer: The value was “inactive”.

Question: What about the “odorant receptor agonist call” value (OR5AC2 (Homo sapiens)) of the same molecule?
Answer: The value was “inactive”.

Question: And the “odorant receptor agonist call” value (OR5AK2 (Homo sapiens))?
Answer: Its value is “inactive”.

Question: And the “odorant receptor agonist call” value (OR5AL1 (Homo sapiens))?
Answer: The value was “inactive”.

Question: What about the “odorant receptor agonist call” value (OR5AN1 (Homo sapiens)) of the same molecule?
Answer: The value was “active”.

Question: And the “odorant receptor agonist call” value (OR5AP2 (Homo sapiens))?
Answer: The value was “inactive”.

Question: And the “odorant receptor agonist call” value (OR5AR1 (Homo sapiens))?
Answer: The value was “inactive”.

Question: And the “odorant receptor agonist call” value (OR5AS1 (Homo sapiens))?
Answer: Its value is “inactive”.

Question: What about the “odorant receptor agonist call” value (OR5AU1 (Homo sapiens)) of the same molecule?
Answer: Its value is “inactive”.

Question: What about the “odorant receptor agonist call” value (OR5B12 (Homo sapiens)) of the same molecule?
Answer: The value was “inactive”.

Question: Which “odorant receptor agonist call” value (OR5AN1 (Homo sapiens)) does the source give for `CC(=O)c1cc(C(C)(C)C)cc2c1CCC2(C)C` here?
Answer: The value was “inactive”.

Question: With `CC(=O)c1cc2c(cc1C)C(C)(C)C(C)CC2(C)C` (stereo not drawn) as the molecule, how does the “odorant receptor agonist call” value (OR5AN1 (Homo sapiens)) read?
Answer: The value was “inactive”.

Question: With `O=Cc1ccccc1` as the molecule, how does the “odorant receptor agonist call” value (OR5AC2 (Homo sapiens)) read?
Answer: Its value is “inactive”.

Question: `C=CCc1ccc(OC)cc1` was tested. Which “odorant receptor agonist call” value (OR5AC2 (Homo sapiens)) did it give?
Answer: Its value is “inactive”.

Question: `O=CC=Cc1ccccc1` was tested. Which “odorant receptor agonist call” value (OR5AC2 (Homo sapiens)) did it give?
Answer: The value was “inactive”.

Question: With `C=CCOC(=O)Cc1ccccc1` as the molecule, how does the “odorant receptor agonist call” value (OR5AC2 (Homo sapiens)) read?
Answer: The value was “inactive”.

Question: And the “odorant receptor agonist call” value (OR5AK2 (Homo sapiens))?
Answer: The value was “inactive”.

Question: And the “odorant receptor agonist call” value (OR5AN1 (Homo sapiens))?
Answer: The value was “inactive”.

Question: What about the “odorant receptor agonist call” value (OR5AP2 (Homo sapiens)) of the same molecule?
Answer: The value was “inactive”.

Question: What about the “odorant receptor agonist call” value (OR5AR1 (Homo sapiens)) of the same molecule?
Answer: Its value is “inactive”.

Question: And the “odorant receptor agonist call” value (OR5AS1 (Homo sapiens))?
Answer: Its value is “inactive”.

Question: What about the “odorant receptor agonist call” value (OR5AU1 (Homo sapiens)) of the same molecule?
Answer: Its value is “inactive”.

Question: What about the “odorant receptor agonist call” value (OR5B12 (Homo sapiens)) of the same molecule?
Answer: Its value is “inactive”.
